CRFR2-BP antag: CRF-BP/CRF-R2 complex antagonism; HEK293 CRF-R2/CRF-BP, CRF-induced calcium fluorescence; actives 0.59% (n = 350,000); inhibition, % at 11.8 µM; AID 588475;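 active = inhibition of the ligand-induced calcium signal above about 50% at the single tested concentration, limit read from the data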
CRFBP-R2 agonist: CRF-BP/CRF-R2 complex agonism | HEK293 CRF-R2/CRF-BP, calcium dye fluorescence (FLIPR); percent of saturating CRF peptide response | activation, % at 13.2 µM | actives 0.46% (n = 350,000) | AID 588473;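 active = activation of at least 50%, plus an integration ratio under a set limit after plate pattern correction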;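 note: plate controls were neutral control wells without compound for no effect and CRF at EC100 for full effect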
Tn6 DDE FP: disrupts Tn6 cyclic peptide binding to fibrin D-Dimer-E complex; Fibrin DD(E) TRITC-Tn6 fluorescence polarization displacement; inhibition, % at 8.3 µM; actives 0.21% (n = 370,000); AID 720509;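 active = inhibition above a per-campaign cutoff: mean of compounds within control limits plus 3 SD, cut at about 15% in these data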;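 note: 0% = median of all compound wells on the plate and 100% = blocking peptide control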
Target sequence (P02675 whole entry, looked up): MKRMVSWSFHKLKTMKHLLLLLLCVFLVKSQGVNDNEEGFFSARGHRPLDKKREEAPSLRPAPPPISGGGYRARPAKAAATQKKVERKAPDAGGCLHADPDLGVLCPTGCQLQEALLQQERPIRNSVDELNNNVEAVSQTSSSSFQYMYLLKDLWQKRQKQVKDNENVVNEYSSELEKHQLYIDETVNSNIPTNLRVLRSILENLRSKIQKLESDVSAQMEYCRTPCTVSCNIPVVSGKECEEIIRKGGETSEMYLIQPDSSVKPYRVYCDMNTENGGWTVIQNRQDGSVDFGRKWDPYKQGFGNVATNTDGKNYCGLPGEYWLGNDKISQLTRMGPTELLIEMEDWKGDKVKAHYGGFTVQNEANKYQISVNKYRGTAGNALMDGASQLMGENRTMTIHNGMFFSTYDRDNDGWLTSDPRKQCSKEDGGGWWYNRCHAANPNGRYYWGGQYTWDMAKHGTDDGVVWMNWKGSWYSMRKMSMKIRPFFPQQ
DDE Tn7 FP inh: DD(E)-Tn7 binding inhibition, primary FP screen. P02675. FP displacement of FITC-Tn7 peptide from fibrin DD(E); 0% = median of compound wells per plate. inhibition, % at 8.3 µM. actives 0.13% (n = 370,000). AID 720508;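 active = inhibition above the mean of compounds falling within the control limits plus 3 SD of them, cut at about 14% in these data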;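 note: 0% = plate median of compound wells and 100% = 10 µM Aha-Tn7 peptide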
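Test system: human clot-derived fibrin DD(E) complex / Quantity: 2 µM final DD(E) protein / Incubation: 10 min plus 3 h, room temperature / Measured by: fluorescence polarization / Benchmarks: high control of 10 µM Aha-Tn7 peptide / Replicates: singlicate testing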
DDE Tn6 FP ctr: DD(E)-Tn6 binding inhibition, counter-screen | shares compounds with Tn6 DDE FP | Fibrin DD(E), TRITC-Tn6 fluorescence polarization displacement; 0% = median of compound wells, not DMSO | inhibition, % at 8.3 µM | actives 2% (n = 680) | AID 720621;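 active = inhibition above the mean of test compounds lying between the control limits plus 3 SD of those, cut at about 14% in these data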;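 note: 0% = median of compound wells and 100% = wells with Aha-Tn7 blocking peptide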
DDE Tn6 confirm: DD(E)-Tn6 binding inhibition, FP confirmation | inhibition, % at 8.3 µM | AID 720631 | actives 10% (n = 680) | FP displacement of TRITC-Tn6 peptide from DD(E); 0% = per-plate median of test wells | shares compounds with Tn6 DDE FP;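 active = inhibition above the mean of compounds lying within the control limits plus 3 SD, cut at about 16% in these data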;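 note: 100% = high control wells holding a competing inhibitor peptide at 10 µM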
* hit, by the source's call. An excerpt weighted towards active compounds, which were near 1.3% of everything screened.

How did CCCc1c(C)c2cc(C)ccc2[nH]c1=O do in these assays?
CRFR2-BP antag: -5.6; CRFBP-R2 agonist: -0.9; Tn6 DDE FP: 18.1*; DDE Tn7 FP inh: 1.0; DDE Tn6 FP ctr: -1.1; DDE Tn6 confirm: -5.0

How did Nc1c(SCCC(=O)O)ccc2c1C(=O)c1ccccc1C2=O do in these assays?
CRFR2-BP antag: -1.1; CRFBP-R2 agonist: -8.0; Tn6 DDE FP: 49.6*; DDE Tn7 FP inh: 1.7; DDE Tn6 FP ctr: 6.2; DDE Tn6 confirm: 27.2*

Results for Nc1[nH]c(C(=O)c2ccccc2)c(-c2ccc3c(c2)OCO3)c1C(=O)NCCc1c[nH]c2ccccc12 ?
Tn6 DDE FP: -8.2; DDE Tn7 FP inh: 5.4

What do the screens show for `NS(=O)(=O)c1ccc(NS(=O)(=O)c2ccc(NC(=O)c3ccc(-c4ccccc4)cc3)cc2)cc1`?
CRFR2-BP antag: -18.1; CRFBP-R2 agonist: 9.1; Tn6 DDE FP: 32.3*; DDE Tn7 FP inh: 4.7; DDE Tn6 FP ctr: -0.2; DDE Tn6 confirm: 17.4*

How did O=C1[C@@H](CCc2ccccc2)[C@@H]2c3cc4ccccc4cc3C=NN2[C@@H]2c3cc4ccccc4cc3C=NN12 do in these assays?
Tn6 DDE FP: -3.9; DDE Tn7 FP inh: 7.2

Results for CCOC(=O)C1CCN(Cc2nc(-c3ccc(OC)c(OC)c3)no2)CC1 ?
CRFR2-BP antag: 4.9; CRFBP-R2 agonist: -1.0; Tn6 DDE FP: -2.5; DDE Tn7 FP inh: -2.1

How did COc1ccc(NC(=O)N(C)C[C@@H]2OCc3ccccc3-c3c(n(C)c4ccccc34)C(=O)N([C@H](C)CO)C[C@H]2C)c(OC)c1 do in these assays?
CRFR2-BP antag: 5.3; CRFBP-R2 agonist: 0.7; Tn6 DDE FP: 17.3*; DDE Tn7 FP inh: -6.2; DDE Tn6 FP ctr: -3.7; DDE Tn6 confirm: -5.3

What do the screens show for `CCC1=C(CC2NCCc3ccccc32)CC2c3cc(OC)c(OC)cc3CCN2C1` (stereo not given)?
CRFR2-BP antag: 17.4; CRFBP-R2 agonist: 2.8; Tn6 DDE FP: 23.5*; DDE Tn7 FP inh: 8.7; DDE Tn6 FP ctr: 3.5; DDE Tn6 confirm: 2.5

How did c1cc(-c2ccoc2)n2ccnc2c1 do in these assays?
Tn6 DDE FP: 23.1*; DDE Tn7 FP inh: 8.0; DDE Tn6 FP ctr: -6.8; DDE Tn6 confirm: -7.3

How did COc1ccc(NC(=O)Cn2c(=O)cnc3ccccc32)cc1S(=O)(=O)N1CCCCC1 do in these assays?
CRFR2-BP antag: 2.4; CRFBP-R2 agonist: 0.6; Tn6 DDE FP: 27.1*; DDE Tn7 FP inh: -2.6; DDE Tn6 FP ctr: 3.9; DDE Tn6 confirm: 3.1

Results for CCCS(=O)(=O)N1CCN(C(=O)c2ccc(-c3ccccc3)cc2)CC1 ?
CRFR2-BP antag: 1.9; CRFBP-R2 agonist: -1.0; Tn6 DDE FP: 15.5*; DDE Tn7 FP inh: 10.9; DDE Tn6 FP ctr: -4.1; DDE Tn6 confirm: -7.5

What do the screens show for `CC(=O)Oc1cccc2c1C(=O)c1c(OC(C)=O)cc(C(=O)O)cc1C2=O`?
CRFR2-BP antag: -17.8; CRFBP-R2 agonist: -1.2; Tn6 DDE FP: 16.4*; DDE Tn7 FP inh: 7.9; DDE Tn6 FP ctr: 5.4; DDE Tn6 confirm: 1.5

How did N#CCCCSc1nnc(Cc2ccc3c(c2)OCO3)o1 do in these assays?
CRFR2-BP antag: 3.4; CRFBP-R2 agonist: -1.1; Tn6 DDE FP: 17.7*; DDE Tn7 FP inh: -4.6; DDE Tn6 FP ctr: 4.0; DDE Tn6 confirm: -4.9

Results for CC(=O)c1ccc(NC(=S)NCCc2ccc(S(N)(=O)=O)cc2)cc1 ?
CRFR2-BP antag: -5.7; CRFBP-R2 agonist: -2.7; Tn6 DDE FP: 15.3*; DDE Tn7 FP inh: 4.3; DDE Tn6 FP ctr: -8.0; DDE Tn6 confirm: -12.4

Results for C[C@@H]1CN([C@H](C)CO)C(=O)c2cc(NC(=O)Nc3ccc(C(F)(F)F)cc3)ccc2O[C@H]1CN(C)S(=O)(=O)c1ccccc1 ?
CRFR2-BP antag: -7.5; CRFBP-R2 agonist: 0.9; Tn6 DDE FP: 48.4*; DDE Tn7 FP inh: -3.6; DDE Tn6 FP ctr: 14.4*; DDE Tn6 confirm: 2.6

Results for Cc1ccc(-n2c(SCC(=O)Nc3ccc(S(=O)(=O)Nc4cc(C)nc(C)n4)cc3)nnc2-c2cccs2)cc1 ?
Tn6 DDE FP: -9.5; DDE Tn7 FP inh: -0.5

What do the screens show for `Cc1ccccc1NC(=S)NCc1ccc2c(c1)cc(C)n2C`?
CRFR2-BP antag: -4.5; CRFBP-R2 agonist: 0.4; Tn6 DDE FP: 20.0*; DDE Tn7 FP inh: 8.8; DDE Tn6 FP ctr: 3.3; DDE Tn6 confirm: -5.3

Results for C=C(C)COc1ccc(-c2[nH]ncc2Oc2ccc(OC)cc2)c(O)c1 ?
CRFR2-BP antag: 39.5; CRFBP-R2 agonist: 3.7; Tn6 DDE FP: 2.5; DDE Tn7 FP inh: 1.1

What do the screens show for `COc1ccc(S(=O)(=O)NCc2ccc3c(c2)cc(C)n3C)cc1`?
CRFR2-BP antag: -25.1; CRFBP-R2 agonist: 5.7; Tn6 DDE FP: 50.8*; DDE Tn7 FP inh: -0.1; DDE Tn6 FP ctr: -3.7; DDE Tn6 confirm: -6.7

How did Cc1cc2cc(CNC(=O)CC(C)C)ccc2n1C do in these assays?
CRFR2-BP antag: 15.0; CRFBP-R2 agonist: 2.8; Tn6 DDE FP: 15.8*; DDE Tn7 FP inh: -1.6; DDE Tn6 FP ctr: -2.3; DDE Tn6 confirm: -13.0

How did CC(COc1ccccc1C#N)CN1CCC(C(O)(c2ccccc2)c2ccccc2)CC1 (stereo not given) do in these assays?
Tn6 DDE FP: 16.0*; DDE Tn7 FP inh: 7.8; DDE Tn6 FP ctr: 1.4; DDE Tn6 confirm: 2.4

How did Cc1cccn2c(=O)c(C=NCc3ccccc3)c(NCCO)nc12 do in these assays?
CRFR2-BP antag: -14.8; CRFBP-R2 agonist: -1.4; Tn6 DDE FP: -4.6; DDE Tn7 FP inh: -5.0

Results for COC(=O)[C@@]12CCCCC3=C1N(CCC3)C(=O)[C@H]2CC(=O)N1CCN(C(=O)C2CC2)CC1 ?
Tn6 DDE FP: -1.9; DDE Tn7 FP inh: 0.8

Results for Fc1cccc(NC(=S)N2CCn3cccc3C2c2cccnc2)c1 (stereo not given) ?
CRFR2-BP antag: -10.8; CRFBP-R2 agonist: 2.3; Tn6 DDE FP: 5.3; DDE Tn7 FP inh: -2.9

What do the screens show for `O=C(NC(=S)NNC(=O)c1cccs1)c1ccco1`?
CRFR2-BP antag: 5.4; CRFBP-R2 agonist: -0.4; Tn6 DDE FP: -1.4; DDE Tn7 FP inh: -0.1

How did O=c1oc2ccc(Cl)cc2nc1/C=C(\O)c1cccs1 do in these assays?
CRFR2-BP antag: -13.0; CRFBP-R2 agonist: 11.1; Tn6 DDE FP: 7.3; DDE Tn7 FP inh: -1.8

What do the screens show for `Cc1ccc(Cl)cc1NC(=O)COC(=O)Cn1cnc2c1c(=O)n(C)c(=O)n2C`?
CRFR2-BP antag: 7.5; CRFBP-R2 agonist: -2.7; Tn6 DDE FP: 17.0*; DDE Tn7 FP inh: 0.7; DDE Tn6 FP ctr: 10.1; DDE Tn6 confirm: 4.8

How did Cc1nc(N2CCN(C(=O)C3CC3)CC2)c2c3c(sc2n1)CC(C)CC3 (stereo not given) do in these assays?
Tn6 DDE FP: -7.4; DDE Tn7 FP inh: 0.6

How did Cc1ccc(CSc2ncn(-c3ccccc3)n2)cc1 do in these assays?
CRFR2-BP antag: 23.3; CRFBP-R2 agonist: -0.6; Tn6 DDE FP: 16.3*; DDE Tn7 FP inh: 0.9; DDE Tn6 FP ctr: 3.6; DDE Tn6 confirm: -1.9

What do the screens show for `O=C(Cn1cc2c(n1)CCCCC2)Nc1c(F)cc(F)cc1Br`?
CRFR2-BP antag: 14.1; CRFBP-R2 agonist: -1.7; Tn6 DDE FP: 16.9*; DDE Tn7 FP inh: 2.4; DDE Tn6 FP ctr: -0.7; DDE Tn6 confirm: -4.8

Screens (PubChem)
